Values after ≈ are worked out from the molar mass of the structure shown.
Columns and labels:
[1] = tested on: Mycobacterium tuberculosis; test: Antitubercular activity against Mycobacterium tuberculosis H37Rv; type: functional
Summary of the method: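 Broth microdilution in iron-deficient GAST, in quadruplicate, with drugs from DMSO stocks and DMSO-treated control wells. Initial density 10^4–10^5 cells/assay, 37 °C, OD620 read at 10 and 14 days. MIC99 is the concentration giving complete growth inhibition.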

[2] = target: T1, Salicyl-AMP ligase / salicyl-S-ArCP synthetase (Mycobacterium tuberculosis, UniProt P71716); test: Inhibition of Mycobacterium tuberculosis MbtA by [32P]PPi-ATP exchange assay; conditions: read-out: Ki app
T1 sequence (P71716 whole entry): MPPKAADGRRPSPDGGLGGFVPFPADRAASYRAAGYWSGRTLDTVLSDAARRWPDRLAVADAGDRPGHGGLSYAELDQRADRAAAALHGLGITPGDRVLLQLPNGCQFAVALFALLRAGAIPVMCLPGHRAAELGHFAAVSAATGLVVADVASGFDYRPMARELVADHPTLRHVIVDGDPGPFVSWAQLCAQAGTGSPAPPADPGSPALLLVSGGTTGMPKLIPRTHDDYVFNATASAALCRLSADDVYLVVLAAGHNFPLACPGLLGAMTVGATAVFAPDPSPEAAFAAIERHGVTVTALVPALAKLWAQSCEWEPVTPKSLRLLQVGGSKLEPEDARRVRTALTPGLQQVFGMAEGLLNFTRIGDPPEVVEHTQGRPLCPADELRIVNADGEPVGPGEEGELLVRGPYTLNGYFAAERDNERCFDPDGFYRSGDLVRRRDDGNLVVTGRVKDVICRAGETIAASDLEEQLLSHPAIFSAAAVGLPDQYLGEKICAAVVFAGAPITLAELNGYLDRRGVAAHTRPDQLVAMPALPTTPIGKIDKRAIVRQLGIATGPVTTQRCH
Summary of the method: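 Native MbtA (His6-SUMO tag removed), 7 nM, with 250 μM salicylic acid, 10 mM ATP and 1 mM PPi in 75 mM Tris-HCl pH 7.5, 10 mM MgCl2, 2 mM DTT. Inhibitor in DMSO preincubated 10 min at 23 °C, then [32P]PPi added and run 20 min at 37 °C. Charcoal-bound γ-[32P]ATP counted; duplicate data fit to Morrison equation ([E] 7.0 nM) for KIapp.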

[3] = tested on: Yersinia pseudotuberculosis; test: Inhibitory activity against Yersinia pseudotuberculosis ATCC 6902; type: functional
Summary of the method: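 Broth microdilution in triplicate in desferrated BHI (Chelex-treated plus 200 μM 2,2′-dipyridyl), with or without 150 μM FeCl3 for iron-rich conditions. Initial density 10^3–10^4 cells/well, compounds up to 100 μM, 1% DMSO control. Grown 24 h at 37 °C with shaking; OD600 read; MIC99.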

Compound | MIC99 [1] [µM] | Ki [2] [nM] | MIC99 [3] [µM]
NNC(=O)c1ccncc1 [ISONIAZID] | 0.18 (≈ 0.0247 µg/mL) |  | 
Nc1ncnc2ncn([C@H]3C[C@H](O)[C@@H](COS(=O)(=O)NC(=O)c4ccccc4O)O3)c12 |  | 3.5 | 
Nc1ncnc2ncn([C@@H]3O[C@H](CNS(=O)(=O)NC(=O)c4ccccc4O)[C@@H](O)[C@H]3O)c12 | 0.19 (≈ 0.0884 µg/mL) | 3.7 | 
Nc1ncnc2ncn([C@@H]3C[C@H](COS(=O)(=O)NC(=O)c4ccccc4O)[C@@H](O)[C@H]3O)c12 | 1.56 (≈ 0.725 µg/mL) | 2.3 | > 100
Nc1ncnc2ncn([C@@H]3O[C@H](COS(=O)(=O)NC(=O)c4ccccc4O)C[C@H]3O)c12 | 1.56 (≈ 0.703 µg/mL) | 3.2 | 80 (≈ 36 µg/mL)
Nc1ncnc2ncn([C@@H]3O[C@H](COS(=O)(=O)NC(=O)c4ccccc4O)[C@@H](O)[C@H]3O)c12 | 0.29 (≈ 0.135 µg/mL) |  | 20 (≈ 9.33 µg/mL)
Nc1ncnc2ncn([C@H]3CC[C@@H](COS(=O)(=O)NC(=O)c4ccccc4O)C3)c12 | > 200 | 61 | 
Nc1ncnc2ncn(COCCOS(=O)(=O)NC(=O)c3ccccc3O)c12 | > 200 | 16700 | > 100
Nc1ncnc2ncn([C@H]3C=C[C@@H](COS(=O)(=O)NC(=O)c4ccccc4O)C3)c12 | > 200 | 830 | > 100

— ChEMBL document CHEMBL1138866, “Antitubercular nucleosides that inhibit siderophore biosynthesis: SAR of the glycosyl domain” (J Med Chem, 2006)
